Measured values as given in ChEMBL document CHEMBL1134015 (Bioorg Med Chem Lett, 2001).

Assays:
Rattus norvegicus [1] = species: Rattus norvegicus; assay: Time taken to reach the maximum BSR in male Wistar rats; format: functional
Rattus norvegicus [2] = species: Rattus norvegicus; assay: Time required to gain the righting reflex in male Wistar rats; format: functional, organism-based
Rattus norvegicus [3] = species: Rattus norvegicus; assay: Time to the first 0.25 s burst suppression epoch(onset of anaesthesa) in male Wistar rats; format: functional
Rattus norvegicus [4] = species: Rattus norvegicus; assay: Maximum BSR reached in male Wistar rats; format: functional
Rattus norvegicus [5] = species: Rattus norvegicus; assay: Burst suppression ratio (BSR) profile in male Wistar rats; format: functional
In short: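 Male Wistar rats (218–420 g), with extradural electrodes implanted and at least 7 days recovery, lightly hand-restrained. IV injection over 10 s into a tail vein by computer-controlled infusion pump. […] BSR extracted from EEG. Read-outs: onset (first 0.25 s burst-suppression epoch), time to max BSR, time to 50% BSR decrease, time to regain righting reflex. Mean and SEM.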

Mus musculus [6] = assay: In vivo anaesthetic activity after intravenous administration in MF-1 mice was determined by loss of righting reflex using probit analysis; format: functional
Rattus norvegicus [7] = species: Rattus norvegicus; assay: Time taken for 50% decrease in the BSR in male Wistar rats; format: functional
[8] = molecular target: GABA-A receptor; anion channel; assay: Inhibition of [35S]TBPS binding to Gamma-aminobutyric acid A receptor of rat brain membranes; format: cell membranes, Membrane
Mus musculus [9] = assay: In vivo anaesthetic activity after intravenous administration in MF-1 mice was determined by loss of righting reflex using probit analysis; Convulsant; format: functional, organism-based
[10] = tested on: GABA-A receptor; anion channel; assay: Inhibition of [35S]TBPS binding to Gamma-aminobutyric acid A (GABA-A) receptor of rat whole brain membranes (inactive); format: cell membranes
In short: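 Rat whole-brain membranes. Inhibition of [35S]TBPS radioligand binding at the GABA-A receptor. […] Means of three experiments.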

| Structure (SMILES) | HD50 (Mus musculus [6]) | IC50 [8] | also measured |
| --- | --- | --- | --- |
| CC(C)c1cc(CN2CCOCC2)cc(C(C)C)c1O | 32 µM/kg | > 100 µM | Time to max. BSR (Rattus norvegicus [1]): 40 s; Recovery time (Rattus norvegicus [2]): 3.8 min; Onset time (Rattus norvegicus [3]): 16.2 s; Max BSR (Rattus norvegicus [4]): 54.9%; BSR (Rattus norvegicus [5]): 51 µM/kg; Offset time (Rattus norvegicus [7]): 1.7 min |
| CC(C)c1cc(CN2CCOCC2)cc(C(C)C)c1N(C)C | 83 µM/kg | > 30 µM | – |
| CC(C)c1cc(C(=O)CN2CCSCC2)cc(C(C)C)c1O | 68.5 µM/kg | > 10 µM | – |
| CC(C)c1cc(CN(C)Cc2ccccc2)cc(C(C)C)c1O | 25.1 µM/kg | > 10 µM | – |
| CNc1c(C(C)C)cc(CN2CCOCC2)cc1C(C)C | 51 µM/kg | > 100 µM | – |
| CC(C)c1cc(CCN2CCOCC2)cc(C(C)C)c1O | 35.8 µM/kg | > 100 µM | – |
| CC(C)c1cc(CN2CCOCC2)cc(C(C)C)c1 | – | > 30 µM | HD50 (Mus musculus [9]): Convulsant |
| CC(C)c1cccc(C(C)C)c1O [PROPOFOL] | 68 µM/kg | – | Time to max. BSR (Rattus norvegicus [1]): 30 s; Recovery time (Rattus norvegicus [2]): 5.2 min; Onset time (Rattus norvegicus [3]): 13.2 s; Max BSR (Rattus norvegicus [4]): 55%; Offset time (Rattus norvegicus [7]): 1.4 min |
| CC(=O)N1CCN(Cc2cc(C(C)C)c(O)c(C(C)C)c2)CC1 | 38.8 µM/kg | > 100 µM | – |
| CC(=O)Nc1c(C(C)C)cc(CN2CCOCC2)cc1C(C)C | >282 µM/kg | > 10 µM | – |
| CC(C)c1cc(CN2CCSCC2)cc(C(C)C)c1O | 25.5 µM/kg | 27.6 µM | – |
| CCOC(=O)C1CCN(Cc2cc(C(C)C)c(N)c(C(C)C)c2)CC1 | 14.4 µM/kg | – | IC50 [10]: Not Active |
| CC(C)c1cc(CN2CCSCC2)cc(C(C)C)c1N | 22.9 µM/kg | > 100 µM | – |
| CCOC(=O)C1CCN(Cc2cc(C(C)C)c(O)c(C(C)C)c2)CC1 | 19 µM/kg | 31 µM | – |
| CC(C)c1cc(CN2CCOCC2)cc(C(C)C)c1N | 36.5 µM/kg | > 100 µM | – |
